From article PMC3690702 (Nuclear medicine and biology, 2010)
Like-named read-outs stand apart in the source and are kept apart here. Values belong to the molecule of their own block, whether it stands above or below them.

Columns and labels:
[1] = test system: BCRP; details: cited from earlier work
[2] = Stability testing in formulation solution for i.v. injection; assay type: physicochemical; details: at least 2 h at room temperature; 0.9% aq. saline/ethanol/polyethylene glycol 300; HPLC system A
[3] = assay type: in vivo, mice; details: for total plasma radioactivity recovered in SPE fraction 3 (MeOH) / percentage of unchanged [11C]-1 in mouse plasma / Blood concentration, 25 min: n=1; for percentage of unchanged [11C]-1 in mouse plasma: 25 min after tracer injection; for percentage of total brain radioactivity in the form of unchanged [11C]-1: brain tissue extract, HPLC system A; for Blood concentration, 25 min: total radioactivity; for mean brain-to-plasma ratio of unchanged [11C]-1, fold higher compared to wild-type animals: 25 min, p=0.0495; for Kp at 25 min: mouse, brain and plasma, intravenous, Brain-plasma ratio of unchanged [11C]-1, 25 min, mean±SD
Summary of the method: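 Female mice, 25-30 g, one per genotype, given radiotracer i.v. At 25 min: cardiac blood into heparin, spun 3,000×g, 5 min, 21°C, for plasma. Blood and plasma weighed, gamma-counted (cross-calibrated with PET), decay-corrected, %ID/g. Plasma spiked with unlabelled carrier, acidified, run through tC18 SPE (H2O wash, MeOH elution). H2O and MeOH fractions went to reversed-phase HPLC (pH 5.0, 35°C) and Aminex HPLC, UV 227 nm. Brain homogenised in saline, CH3CN-extracted, supernatant HPLC.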

[4] = Small-animal PET imaging of [11C]-1 in wild-type and transporter knockout mice; assay type: in vivo; details: for Brain AUC / Brain-blood ratio, 25 min / Brain concentration, 25 min: total radioactivity, mean±SD; for Brain AUC: 0-60 min; for Brain AUC / Brain concentration, 25 min: n=3; for AUC of brain TACs, fold higher compared to wild-type animals: p=0.0495
Summary of the method: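 Female mice, 25-30 g, three per genotype. Isoflurane 2.5% to induce, 1.5-2% by mask to maintain, warmed to about 38°C. About 0.1 mL radiotracer (28±16 MBq) into the lateral tail vein. Whole-brain PET TACs as %ID/g; AUC from zero to the last time point. Brain %ID/g at 25 min divided by whole-blood %ID/g from a separate group (one mouse per genotype) gives brain-blood ratio. Mean±SD; Mann-Whitney U versus wild-type.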

[5] = Stability testing in mouse plasma in vitro; assay type: in vitro ADME; details: 37°C, 30 min, SPE/HPLC
Summary of the method: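 Citrated mouse plasma (0.5 mL) mixed with 20 µL formulated radiotracer (about 40 MBq). Held 30 min at 37°C in a shaking water bath. Then C18 solid-phase extraction: acidified load, H2O wash, MeOH elution. Fractions analysed by radio-HPLC, reversed-phase column, CH3CN/MeOH/NH4OAc pH 5.0, UV 227 nm, to find the polar labelled species.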

[6] = rats; time course of a 1 h PET scan; cited from earlier work
[7] = Bcrp1(−/−) mice, 25 min after injection
[8] = Mdr1a/b(−/−) mice, 25 min after injection
[9] = wild-type mice, 25 min after injection

SMILES: COC(=O)c1ccc(C(=O)Nc2ccc(CCN3CCc4cc(OC)c(OC)cc4C3)cc2)cc1NC(=O)c1ccc2ccccc2n1 [Compound 1, Methyl 4-((4-(2-(6,7-dimethoxy-1,2,3,4-tetrahydroisoquinolin-2-yl)ethyl)phenyl)amino-carbonyl)-2-(quinoline-2-carbonylamino)benzoate]
selectivity for inhibition of BCRP over P-gp ([1]; in vitro transport assays): approximately 500 fold
IC50 ([1]; read-out: half-maximum inhibitory concentration (IC50), BCRP-mediated transport of mitoxantrone, topotecan-resistant MCF-7 breast cancer cells): 60 nM

stability in formulation solution for i.v. injection [2]: 100%
total plasma radioactivity recovered in SPE fraction 3 (MeOH) [3, 7]: 19%
percentage of unchanged [11C]-1 in mouse plasma ([3]; Bcrp1(−/−) mice): 14%
percentage of total brain radioactivity in the form of unchanged [11C]-1 [3, 7]: 25%
Blood concentration, 25 min ([3]; Bcrp1(−/−) mice): 2.3 %ID/g
mean brain-to-plasma ratio of unchanged [11C]-1, fold higher compared to wild-type animals ([3]; Mdr1a/b(−/−) mice): 4.8 fold
total plasma radioactivity recovered in SPE fraction 3 (MeOH) [3, 8]: 28%
percentage of unchanged [11C]-1 in mouse plasma ([3]; Mdr1a/b(−/−) mice): 17%
percentage of total brain radioactivity in the form of unchanged [11C]-1 [3, 8]: 62%
Blood concentration, 25 min ([3]; Mdr1a/b(−/−) mice): 2.5 %ID/g
mean brain-to-plasma ratio of unchanged [11C]-1, fold higher compared to wild-type animals ([3]; Mdr1a/b(−/−)Bcrp1(−/−) mice): 10.3 fold
total plasma radioactivity recovered in SPE fraction 3 (MeOH) ([3]; Mdr1a/b(−/−)Bcrp1(−/−) mice, 25 min after injection): 18%
percentage of unchanged [11C]-1 in mouse plasma ([3]; Mdr1a/b(−/−)Bcrp1(−/−) mice): 11%
Blood concentration, 25 min ([3]; Mdr1a/b(−/−)Bcrp1(−/−) mice): 1.8 %ID/g
total plasma radioactivity in the form of unchanged parent ([3]; mouse plasma extracts, 25 min after injection, range over the 4 mouse types): 11-17%
Kp at 25 min ([3]; Bcrp1(−/−) mice): 2.1 ± 0.1
Kp at 25 min ([3]; Mdr1a/b(−/−) mice): 8.6 ± 1.6
Kp at 25 min ([3]; Mdr1a/b(−/−)Bcrp1(−/−) mice): 18.3 ± 3.7
Kp at 25 min ([3]; wild-type mice): 1.8 ± 0.1
total plasma radioactivity recovered in SPE fraction 3 (MeOH) [3, 9]: 25%
percentage of unchanged [11C]-1 in mouse plasma ([3]; wild-type mice): 13%
percentage of total brain radioactivity in the form of unchanged [11C]-1 [3, 9]: 12%
Blood concentration, 25 min ([3]; wild-type mice): 2.1 %ID/g
Brain AUC ([4]; Bcrp1(−/−) mice): 3.1±0.2 h·%ID/g
Brain-blood ratio, 25 min ([4]; Bcrp1(−/−) mice): 1.6±0.1
Brain concentration, 25 min ([4]; Bcrp1(−/−) mice): 3.5±0.2 %ID/g
AUC of brain TACs, fold higher compared to wild-type animals ([4]; Mdr1a/b(−/−) mice): 1.3 fold
Brain AUC ([4]; Mdr1a/b(−/−) mice): 3.6±0.6^† h·%ID/g
Brain-blood ratio, 25 min ([4]; Mdr1a/b(−/−) mice): 1.7±0.3
Brain concentration, 25 min ([4]; Mdr1a/b(−/−) mice): 4.2±0.8 %ID/g
Brain AUC ([4]; Mdr1a/b(−/−)Bcrp1(−/−) mice): 5.1±0.9^† h·%ID/g
Brain-blood ratio, 25 min ([4]; Mdr1a/b(−/−)Bcrp1(−/−) mice): 3.2±0.6
Brain concentration, 25 min ([4]; Mdr1a/b(−/−)Bcrp1(−/−) mice): 5.8±1.2 %ID/g
AUC of brain TACs, fold higher compared to wild-type animals ([4]; triple knockout (Mdr1a/b(−/−)Bcrp1(−/−)) mice): 1.8 fold
Brain AUC ([4]; wild-type mice): 2.8±0.2 h·%ID/g
Brain-blood ratio, 25 min ([4]; wild-type mice): 1.5±0.1
Brain concentration, 25 min ([4]; wild-type mice): 3.2±0.2 %ID/g
total radioactivity degraded to an unidentified polar radiolabelled species [5]: > 98%
SMILES: COc1cc2c(cc1OC)CN(CCc1ccc(NC(=O)c3ccc(C(=O)O[11CH3])c(NC(=O)c4ccc5ccccc5n4)c3)cc1)CC2 [[^11C]-1, [^11C]Methyl 4-((4-(2-(6,7-dimethoxy-1,2,3,4-tetrahydroisoquinolin-2-yl)ethyl)phenyl)amino-carbonyl)-2-(quinoline-2-carbonylamino)benzoate]

SMILES: COc1cc2c(cc1OC)CN(CCc1ccc(NC(=O)c3cc(OC)c(OC)cc3NC(=O)c3cnc4ccccc4c3)cc1)CC2 [tariquidar]
metabolism in vivo [6]: hardly metabolized
